Results reported in ChEMBL document CHEMBL2311407, “Design and synthesis of diazatricyclodecane agonists of the G-protein-coupled receptor 119” (J Med Chem, 2013).
Values after ≈ are worked out from the molar mass of the structure shown.

What was measured:
[1] = Oral bioavailability in Sprague-Dawley rat at 3 mg/kg administered as spray dried dispersion; type: ADME, organism-based; conditions: in vivo
In short: (§1)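 Rats were dosed po at 0.6 mL/kg with a 25% amorphous spray dried dispersion (with HPMCAS-HF) in 20 mM Tris buffer with 0.5% methylcellulose + 0.5% HPMCAS-HF, pH 7.4. Plasma concentrations are total drug. Data are mean ± SD of three animals. F is based on 1 mg/kg rat iv data.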

[2] = AUC in Sprague-Dawley rat at 3 mg/kg, po dosing of milled material in 0.5% methylcellulose; type: ADME, organism-based; parameters: dose 3 mg/kg, route oral; conditions: in vivo
In short: (§2)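 Rat po dosing of milled material (2−25 μm premilling, about 190 nm postmilling) suspended in 0.5% methylcellulose. Plasma concentrations are total drug. Data are mean ± SD of three animals. F is calculated from 1 mg/kg rat iv data.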

[3] = Oral bioavailability in Beagle dog at 3 mg/kg administered as spray dried dispersion; type: ADME, organism-based, Canis lupus familiaris; conditions: in vivo
In short: (§3)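 Male beagle dogs were dosed po at 3 mg/kg, 0.6 mL/kg, as 25% spray dried dispersion in 20 mM Tris buffer with 0.5% methylcellulose + 0.5% HPMCAS-HF, pH 7.4. Plasma concentrations are total drug. Values are the mean of two animals. F is calculated against 1 mg/kg iv dog data.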

[4] = Tmax in Sprague-Dawley rat at 30 mg/kg, po administered as spray dried dispersion; type: ADME, organism-based; parameters: dose 30 mg/kg, route oral; conditions: in vivo
[5] = Cmax in Beagle dog at 100 mg/kg, po administered as spray dried dispersion; type: ADME, organism-based, Canis lupus familiaris; parameters: dose 100 mg/kg, route oral; conditions: in vivo
In short: (§4)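 Oral gavage in male beagle dogs at 10, 30 or 100 mg/kg, 5 mL/kg, as 25% spray dried dispersion in 20 mM Tris buffer in 0.5% methylcellulose and 0.5% HPMCAS-HF, pH 7.4. Plasma concentrations are total drug. Values are the mean of two animals. F is based on 1 mg/kg iv dog data.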

[6] = Cmax in Sprague-Dawley rat at 3 mg/kg, po dosing of milled material in 0.5% methylcellulose; type: ADME, organism-based; parameters: dose 3 mg/kg, route oral; conditions: in vivo; in short: as §2
[7] = Oral bioavailability in Sprague-Dawley rat at 30 mg/kg administered as milled material in 0.5% methylcellulose; type: ADME, organism-based; conditions: in vivo; in short: as §2
[8] = Clearance in Sprague-Dawley rat at 1 mg/kg, iv; type: ADME, organism-based; parameters: dose 1 mg/kg, route intravenous; conditions: in vivo
In short: (§5)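 Rats received 1 mg/kg iv in 10% N-methylpyrrolidone and 90% of a 30% SBE-CD solution. Plasma concentrations are total drug. Data are mean ± SD of three animals.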

[9] = AUC in Beagle dog at 30 mg/kg, po administered as spray dried dispersion; type: ADME, organism-based, Canis lupus familiaris; parameters: dose 30 mg/kg, route oral; conditions: plasma; in short: as §4
[10] = Cmax in Beagle dog at 30 mg/kg, po administered as spray dried dispersion; type: ADME, organism-based, Canis lupus familiaris; parameters: dose 30 mg/kg, route oral; conditions: in vivo; in short: as §4
[11] = AUC in Beagle dog at 3 mg/kg, po administered as spray dried dispersion; type: ADME, organism-based, Canis lupus familiaris; parameters: dose 3 mg/kg, route oral; conditions: plasma; in short: as §3
[12] = Volume of distribution at steady state in Beagle dog at 1 mg/kg, iv; type: ADME, organism-based, Canis lupus familiaris; parameters: dose 1 mg/kg, route intravenous; conditions: in vivo, read-out: Vdss
In short: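 Male beagle dogs received 1 mg/kg iv at 2 mL/kg in 5% DMA/75% PEG200/20% (30% SBE-CD). Plasma concentrations are reported as total drug. Parameters are means from two animals.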

[13] = Oral bioavailability in Beagle dog at 10 mg/kg administered as spray dried dispersion; type: ADME, organism-based, Canis lupus familiaris; conditions: in vivo; in short: as §4
[14] = Oral bioavailability in Sprague-Dawley rat at 30 mg/kg administered as spray dried dispersion; type: ADME, organism-based; conditions: in vivo; in short: as §1
[15] = Tmax in Beagle dog at 10 mg/kg, po administered as spray dried dispersion; type: ADME, organism-based, Canis lupus familiaris; parameters: dose 10 mg/kg, route oral; conditions: in vivo; in short: as §4
[16] = AUC in Sprague-Dawley rat at 3 mg/kg, po dosing in 0.5% methylcellulose; type: ADME, organism-based; parameters: dose 3 mg/kg, route oral; conditions: in vivo
In short: (§6)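 Rats were dosed orally at 3 mg/kg in 0.5% methylcellulose. Plasma concentrations are total drug. Data are mean ± SD of three animals. F is based on 1 mg/kg rat iv PK.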

[17] = Tmax in Beagle dog at 100 mg/kg, po administered as spray dried dispersion; type: ADME, organism-based, Canis lupus familiaris; parameters: dose 100 mg/kg, route oral; conditions: in vivo; in short: as §4
[18] = Half life in Sprague-Dawley rat at 1 mg/kg, iv; type: ADME, organism-based; parameters: dose 1 mg/kg, route intravenous; conditions: in vivo; in short: as §5
[19] = AUC in Sprague-Dawley rat at 1 mg/kg, iv; type: ADME, organism-based; parameters: dose 1 mg/kg, route intravenous; conditions: plasma; in short: as §5
[20] = Cmax in Beagle dog at 10 mg/kg, po administered as spray dried dispersion; type: ADME, organism-based, Canis lupus familiaris; parameters: dose 10 mg/kg, route oral; conditions: in vivo; in short: as §4
[21] = Cmax in Sprague-Dawley rat at 3 mg/kg, po dosing in 0.5% methylcellulose; type: ADME, organism-based; parameters: dose 3 mg/kg, route oral; conditions: in vivo; in short: as §6
[22] = Tmax in Beagle dog at 30 mg/kg, po administered as spray dried dispersion; type: ADME, organism-based, Canis lupus familiaris; parameters: dose 30 mg/kg, route oral; conditions: in vivo; in short: as §4
[23] = AUC in Sprague-Dawley rat at 30 mg/kg, po administered as spray dried dispersion; type: ADME, organism-based; parameters: dose 30 mg/kg, route oral; conditions: plasma; in short: as §1
[24] = Clearance in Beagle dog at 1 mg/kg, iv; type: ADME, organism-based, Canis lupus familiaris; parameters: dose 1 mg/kg, route intravenous; conditions: in vivo
In short: (§7)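 Male beagle dogs received 1 mg/kg iv at 2 mL/kg in 5% dimethylacetamide/75% PEG200/20% (30% SBE-CD). Plasma concentrations are total drug. Values are the mean of two animals.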

[25] = Oral bioavailability in Sprague-Dawley rat at 3 mg/kg administered in 0.5% methylcellulose; type: ADME, organism-based; conditions: in vivo; in short: as §6
[26] = Cmax in Sprague-Dawley rat at 30 mg/kg, po administered as spray dried dispersion; type: ADME, organism-based; parameters: dose 30 mg/kg, route oral; conditions: in vivo; in short: as §1
[27] = Oral bioavailability in Beagle dog at 30 mg/kg administered as spray dried dispersion; type: ADME, organism-based, Canis lupus familiaris; conditions: in vivo; in short: as §4
[28] = Oral bioavailability in Sprague-Dawley rat at 3 mg/kg dosed as milled material in 0.5% methylcellulose; type: ADME, organism-based; conditions: in vivo; in short: as §2
[29] = Half life in Beagle dog at 1 mg/kg, iv; type: ADME, organism-based, Canis lupus familiaris; parameters: dose 1 mg/kg, route intravenous; conditions: in vivo; in short: as §7
[30] = Tmax in Beagle dog at 3 mg/kg, po administered as spray dried dispersion; type: ADME, organism-based, Canis lupus familiaris; parameters: dose 3 mg/kg, route oral; conditions: in vivo; in short: as §3
[31] = Thermodynamic solubility of the compound in PBS at pH 7.4; type: physicochemical; conditions: read-out: Therm_solubility
[32] = Cmax in Beagle dog at 3 mg/kg, po administered as spray dried dispersion; type: ADME, organism-based, Canis lupus familiaris; parameters: dose 3 mg/kg, route oral; conditions: in vivo; in short: as §3
[33] = Cmax in Beagle dog at 1 mg/kg, iv; type: ADME, organism-based, Canis lupus familiaris; parameters: dose 1 mg/kg, route intravenous; conditions: in vivo; in short: as §7
[34] = Fraction unbound in Beagle dog plasma; type: ADME, cell-free, Canis lupus familiaris
[35] = Tmax in Sprague-Dawley rat at 3 mg/kg, po dosing of milled material in 0.5% methylcellulose; type: ADME, organism-based; parameters: dose 3 mg/kg, route oral; conditions: in vivo; in short: as §2
[36] = AUC in Beagle dog at 10 mg/kg, po administered as spray dried dispersion; type: ADME, organism-based, Canis lupus familiaris; parameters: dose 10 mg/kg, route oral; conditions: plasma; in short: as §4
[37] = Half life in Beagle dog at 3 mg/kg, po administered as spray dried dispersion; type: ADME, organism-based, Canis lupus familiaris; parameters: dose 3 mg/kg, route oral; conditions: in vivo; in short: as §3
[38] = Tmax in Sprague-Dawley rat at 3 mg/kg, po dosing in 0.5% methylcellulose; type: ADME, organism-based; parameters: dose 3 mg/kg, route oral; conditions: in vivo; in short: as §6
[39] = AUC in Sprague-Dawley rat at 30 mg/kg, po dosing of milled material in 0.5% methylcellulose; type: ADME, organism-based; parameters: dose 30 mg/kg, route oral; conditions: in vivo; in short: as §2
[40] = AUC in Beagle dog at 100 mg/kg, po administered as spray dried dispersion; type: ADME, organism-based, Canis lupus familiaris; parameters: dose 100 mg/kg, route oral; conditions: plasma; in short: as §4
[41] = AUC in Sprague-Dawley rat at 3 mg/kg, po administered as spray dried dispersion; type: ADME, organism-based; parameters: dose 3 mg/kg, route oral; conditions: plasma; in short: as §1
[42] = Apparent intrinsic clearance in human liver microsomes; type: ADME, Microsome; conditions: read-out: CLH(app)
[43] = AUC in Beagle dog at 1 mg/kg, iv; type: ADME, organism-based, Canis lupus familiaris; parameters: dose 1 mg/kg, route intravenous; conditions: plasma; in short: as §7
[44] = Cmax in Sprague-Dawley rat at 3 mg/kg, po administered as spray dried dispersion; type: ADME, organism-based; parameters: dose 3 mg/kg, route oral; conditions: in vivo; in short: as §1
[45] = Thermodynamic solubility of the compound in PBS at pH 1.2; type: physicochemical; conditions: read-out: Therm_solubility
[46] = Apparent permeability in MDCK2 cells; type: ADME, cell-based, Canis lupus familiaris, MDCK-II; conditions: dog, MDCK
[47] = Tmax in Sprague-Dawley rat at 30 mg/kg, po dosing of milled material in 0.5% methylcellulose; type: ADME, organism-based; parameters: dose 30 mg/kg, route oral; conditions: in vivo
In short: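 Nanomilled material (about 190 nm after milling) was suspended in 0.5% methylcellulose and dosed orally to rats. Plasma concentrations are reported as total drug. Values are mean ± SD from three animals.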

[48] = Oral bioavailability in Beagle dog at 100 mg/kg administered as spray dried dispersion; type: ADME, organism-based, Canis lupus familiaris; conditions: in vivo; in short: as §4
[49] = Volume of distribution at steady state in Sprague-Dawley rat at 1 mg/kg, iv; type: ADME, organism-based; parameters: dose 1 mg/kg, route intravenous; conditions: in vivo, read-out: Vdss
In short: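 Rats received an iv dose of 1 mpk in a vehicle of 10% N-methylpyrrolidone and 90% SBE-CD solution prepared at 30%. Plasma concentrations are total drug. Values are mean ± SD from three animals.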

[50] = Cmax in Sprague-Dawley rat at 30 mg/kg, po dosing of milled material in 0.5% methylcellulose; type: ADME, organism-based; parameters: dose 30 mg/kg, route oral; conditions: in vivo; in short: as §2
[51] = Tmax in Sprague-Dawley rat at 3 mg/kg, po administered as spray dried dispersion; type: ADME, organism-based; parameters: dose 3 mg/kg, route oral; conditions: in vivo; in short: as §1
[52] = Fraction unbound in Sprague-Dawley rat plasma; type: ADME, cell-free

Cc1c(Oc2ccc(-n3cnnn3)cc2F)ncnc1N1C2CC3CC1CC(C2)N3C(=O)OC1(C)CC1
bioavailability [1]: > 100%
AUC [2]: 3180 ng·h/mL
bioavailability [3]: 60%
Tmax [4]: 4 h
Cmax [5]: 6030 ng/mL
Cmax [6]: 255 ng/mL
bioavailability [7]: 31%
clearance [8]: 13.2 mL/min/kg
AUC [9]: 76800 ng·h/mL
Cmax [10]: 3750 ng/mL
AUC [11]: 8580 ng·h/mL
Vd [12]: 3.7 L/kg
bioavailability [13]: 87%
bioavailability [14]: > 100%
Tmax [15]: 1 h
AUC [16]: 312 ng·h/mL
Tmax [17]: 1.5 h
half-life [18]: 4.34 h
AUC [19]: 1360 ng·h/mL
Cmax [20]: 1950 ng/mL
Cmax [21]: 24.2 ng/mL
Tmax [22]: 1 h
AUC [23]: 49100 ng·h/mL
clearance [24]: 1.74 mL/min/kg
bioavailability [25]: 7.6%
Cmax [26]: 3490 ng/mL
bioavailability [27]: 54%
bioavailability [28]: 78%
half-life [29]: 26.8 h
Tmax [30]: 1 h
solubility thermodynamic [31]: 0.7 µg/mL (≈ 1.38 µM)
Cmax [32]: 812 ng/mL
Cmax [33]: 515 ng/mL
fraction unbound [34]: 0.014
Tmax [35]: 4.7 h
AUC [36]: 41000 ng·h/mL
half-life [37]: 20 h
Tmax [38]: 3 h
AUC [39]: 12500 ng·h/mL
AUC [40]: 151000 ng·h/mL
AUC [41]: 6140 ng·h/mL
CLint scaled [42]: < 9.5 mL/min/kg
AUC [43]: 4730 ng·h/mL
Cmax [44]: 484 ng/mL
solubility thermodynamic [45]: 4.8 µg/mL (≈ 9.48 µM)
Papp [46]: 3.5 ×10⁻⁶ cm/s
Tmax [47]: 6 h
bioavailability [48]: 32%
Vd [49]: 3.96 L/kg
Cmax [50]: 912 ng/mL
Tmax [51]: 4.7 h
fraction unbound [52]: 0.01
